Measurements from different studies.
Each line is one published result; the experiments were not run side by side.
Target: Beta-2 adrenergic receptor (ADRB2, Homo sapiens, UniProt P07550)
Concentration: 10 µM

For `CC(=O)N1CCC(c2ccc(C(=O)NC3=NCCN3)cc2C(F)(F)F)CC1`, the inhibition was -14.2% (ligand displacement).
The inhibition of `CCN(CC)c1ccc(C2Nc3ccc(C(=O)c4ccccc4)cc3NC3=C2C(=O)CC(C)(C)C3)cc1` (stereo not shown) is reported as 1% (ligand displacement; radioligand).
`CN1CCN(c2ccnc(NCCc3ccccc3)n2)CC1` gave an inhibition of -3.49% (ligand displacement).
`N#Cc1cc(Cn2c(N3CCCC3)nc3ccccc32)ccc1F` gave an inhibition of 0% (ligand displacement).
`Ic1cccc2cnccc12` has an inhibition of 0% (ligand displacement; radioligand).
For `CCCNc1nc2ccccc2n1Cc1ccc(Cl)cc1`, the inhibition was -10.2% (ligand displacement).
With `Oc1cccc(Nc2nc(-c3ccc(F)cc3F)cs2)c1` the inhibition was 4% (cell-free assay).
The inhibition of `O=C1N=C(N2CCCCN2)S/C1=C\c1ccc(F)cc1O` is reported as under 10% (ligand displacement; radioligand).
For `O=C(c1ccc(F)cc1)N(Cc1ccccc1)C1CCCCC1`, the inhibition was 7% (cell-free assay).
For `O=C(Nc1ccc(S(=O)(=O)N2CCC(Cl)CC2)cc1)c1ccc([N+](=O)[O-])o1`, the inhibition was 17% (ligand displacement; radioligand).
